Experimental data from PMC5844354 (Chembiochem : a European journal of chemical biology, 2018).
Each block holds one compound with its values, some of them ahead of it.

Assays:
Fis1 [1] = target: T1, Fis1 (Homo sapiens, UniProt Q9Y3D6); format: binding; settings: for binding to Fis1 in library screen: 1 mM fragment, 352-fragment library screen; for nonspecific NMR crosspeak broadening of Fis1: 1 mM compound, 50 μM 15N-Fis1, SOFAST-HMQC
T1 sequence (Q9Y3D6 1-125): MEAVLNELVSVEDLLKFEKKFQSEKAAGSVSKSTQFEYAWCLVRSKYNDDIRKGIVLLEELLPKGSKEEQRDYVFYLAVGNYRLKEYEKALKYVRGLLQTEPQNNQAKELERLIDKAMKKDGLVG
Procedure, shortened: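 Human Fis1 cytosolic domain (residues 1–125), His₆-SUMO fusion, expressed in ¹⁵N minimal medium and Ni-affinity purified. Buffer was 50 mM sodium phosphate pH 7.0, 175 mM NaCl, 2 mM DTT, 10% D₂O. Library screen: 352 fragments pooled six per sample, 1 mM each, 97 μM protein, 3% [D₆]DMSO, hits at +1 σ. Follow-up: single fragments at 1 mM with 50 μM protein. ¹H,¹⁵N SOFAST-HMQC at 25°C.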

Fis1 [2] = target: T1, Fis1; test: Mass spectrometry of Fis1 with interfering compounds; settings: from apo Fis1 14 487.2 Da; suggests direct chemical modification
[3] = target: first bromodomain of BRD4; settings: cited from earlier work
BRD4(BD2) = BRD4(BD2) (Homo sapiens, UniProt O60885); test: NMR titration; format: binding
CXCL12 = CXCL12 (Homo sapiens, UniProt P48061); test: 2D protein-detected NMR of individual compounds at 1 mM against 15N-CXCL12; format: binding; settings: 1 mM compound, 100 μM 15N-CXCL12, SOFAST-HMQC
Sequence of CXCL12 (P48061 22-89 limits assumed): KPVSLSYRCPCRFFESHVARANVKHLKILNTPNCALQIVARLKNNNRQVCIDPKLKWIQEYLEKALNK
Procedure, shortened: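 Commercial recombinant human ¹⁵N-CXCL12. Each test compound was screened singly: 1 mM final in 0.5% (v/v) [D₆]DMSO, 99.5 μM final protein, with a DMSO control. Buffer was 50 mM sodium phosphate pH 6.0, 0.02% sodium azide, 10% D₂O. ¹H,¹⁵N SOFAST-HMQC at 25°C and 600 MHz with cryoprobe; 16 scans, 1024 × 210 complex points. Spectra were overlaid on the DMSO control.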

binding to Fis1 in library screen (Fis1 [1]): none of which bound appreciably
SMILES: Nc1cccc2cccc(N)c12 [1,8-diaminonaphthalene]

mass shift of Fis1 (Fis1 [2]): 119.7 Da
SMILES: Cc1cc(O)ccc1O [2-methylbenzene-1,4-diol]

SMILES: Nc1cc2ccccc2cc1O [3-amino-2-naphthol]
binding to Fis1 in library screen (Fis1 [1]): none of which bound appreciably

SMILES: Nc1ccc(O)cc1 [4-aminophenol]
nonspecific NMR crosspeak broadening of Fis1 (Fis1 [1]): did not induce nonspecific NMR crosspeak broadening

Kd (BRD4(BD2)): 1600 µM
SMILES: CC(=O)Nc1ccc(O)cc1 [acetaminophen]
Kd [3]: 290 µM

binding to Fis1 in library screen (Fis1 [1]): none of which bound appreciably
SMILES: NS(=O)(=O)c1ccc2ccccc2c1 [naphthalene-2-sulfonamide]

SMILES: O=C1c2ccccc2C(=O)C1(O)O [ninhydrin]
nonspecific NMR crosspeak broadening of CXCL12 (CXCL12): induce nonspecific NMR crosspeak broadening across all targets screened | nonspecific NMR crosspeak broadening of Fis1 (Fis1 [1]): induce nonspecific NMR crosspeak broadening across all targets screened
